Reference: article PMC7226283 (Cancer Science, 2020)
Peptide text beside a SMILES is read from it. * marks the point of attachment. Cbz = O=C(OCc1ccccc1)*

Assays:
KRASm/TP53‐ HCT116 cells = test: MTS cell viability assay, KRASm/TP53‐ HCT116; format: cell-based; conditions: for recovery of the efficacy of L‐OHP on KRASm/TP53‐ HCT116 cells / cell growth rate of KRASm/TP53‐ HCT116 cells: Figure S2, Bay11‐7082 5 μM, TPCA1 20 μM, 72 hours; for recovery of the efficacy of L‐OHP on KRASm/TP53‐ HCT116 cells: MG132 0.5 μM with L‐OHP 4 μM; for cell growth rate of KRASm/TP53‐ HCT116 cells: MG132 0.5 μM; for IC50: read-out: IC50 on KRASm/TP53‐ HCT116 cells, MTS assay, 72 hours post-treatment, n = 3
How it was run: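 HCT116 KRASm/TP53- cells were grown in RPMI1640 with 10% FBS and 1% penicillin/streptomycin at 37°C, 5% CO2, and plated at 4 × 10^5 per well. After 24 h, Bay11-7082 (0, 5 μM), TPCA1 (0, 20 μM) or MG132 (0, 0.5 μM), all in DMSO, were added with L-OHP (0 or 4 μM). Viability was read by MTS after 72 h.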

KRASm/TP53w HCT116 cells = test: MTS cell viability assay, KRASm/TP53w HCT116; format: cell-based; conditions: read-out: IC50 on KRASm/TP53w HCT116 cells, 72 hours post-treatment, n = 3
How it was run: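 ATCC parental HCT116 (KRAS mutant/TP53 wild-type) grown in RPMI1640 with 10% FBS and 1% penicillin/streptomycin at 37°C, 5% CO2. Seeded at 4 × 10^5 cells/well; test compound in DMSO added after 24 h at six levels (0–10 μM or 0–25 μM series). Viability by MTS tetrazolium read-out after 72 h. IC50 reported as mean ± SD, n = 3.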

Safety = format: in vivo, mice
How it was run: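 Female BALB/c nude mice (6 weeks old, 7-8 per group) received s.c. KRASm/TP53w HCT116 cells (4 × 10^6) and were grouped by stratified randomization on tumor volume on day 9 after implant (day 0). L-OHP was given i.p. on days 0, 3, 7, 10, 14 and 17; controls got saline 10 mL/kg. Body weight was taken on days 0, 7, 14 and 21, with hematology and biochemistry on day 21 blood. Mean ± SD; Student's t test.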

proteasome = test: Proteasome activity in vitro
[1] = test system: NF‐κB activity in KRASm/TP53w HCT116 cells; test: NF‐κB activity luciferase assay, KRASm/TP53w HCT116; format: cell-based; conditions: 3 hours treatment
How it was run: (§1)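 Reporter assay: cells seeded at 5 × 10^4/well. After 1 day, shifted to RPMI1640 with 1% FBS for 24 h. Cotransfected by lipofection with NF‑κB‑RE luc2P luciferase plasmid plus CMV‑β‑galactosidase plasmid. 3 h later, test compound added at various concentrations in 1% FBS medium for 3 h. Cells lysed; activity expressed as luciferase/β‑galactosidase.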

[2] = test system: NF‐κB activity in KRASm/TP53‐ HCT116 cells; test: NF‐κB activity luciferase assay, KRASm/TP53‐ HCT116; format: cell-based; conditions: 3 hours treatment
How it was run: as §1

[3] = day 21, L‐OHP 8 mg/kg i.p. twice a week for 3 weeks
[4] = day 21, monotherapies compared to the control group, combination compared to L‐OHP monotherapy

| Compound | recovery of the efficacy of L‐OHP on KRASm/TP53‐ HCT116 cells (KRASm/TP53‐ HCT116 cells) | cell growth rate of KRASm/TP53‐ HCT116 cells (KRASm/TP53‐ HCT116 cells) | IC50 (KRASm/TP53w HCT116 cells) [µM] | IC50 (KRASm/TP53‐ HCT116 cells) [µM] | further results |
| --- | --- | --- | --- | --- | --- |
| Cc1ccc(S(=O)(=O)/C=C/C#N)cc1 [Bay11‐7082] | did not recover the efficacy of L‐OHP | suppressed cell growth rates |  |  |  |
| O=C1[O][Pt]2([NH][C@@H]3CCCC[C@H]3[NH]2)[O]C1=O [L‐OHP, oxaliplatin] |  |  | 1.7 | 4.8 | hemoglobin compared to the control group (Safety; [3]): significantly decreased; platelet count compared to the control group (Safety; [3]): significantly decreased; white blood cell count compared to the control group (Safety; [3]): significantly decreased; ALT level (Safety; [4]): elevated; AST level (Safety; [4]): elevated |
| CC(C)C[C@@H](C=O)NC(=O)[C@H](CC(C)C)NC(=O)[C@H](CC(C)C)NC(=O)OCc1ccccc1 [MG132] (Cbz-Leu-Leu-Leu-aldehyde) |  | suppressed cell growth rates |  |  |  |
| NC(=O)Nc1sc(-c2ccc(F)cc2)cc1C(N)=O [TPCA1] | did not recover the efficacy of L‐OHP | suppressed cell growth rates |  |  |  |
| curcumin |  |  | 20 | 17.4 | proteasome activity in vitro (proteasome): suppresses proteasome activity; NF‐κB activity (luciferase/β‐galactosidase) [1]: suppressed NF‐κB activity in a dose‐dependent manner; NF‐κB activity (luciferase/β‐galactosidase) [2]: suppressed NF‐κB activity in a dose‐dependent manner |
